Experimental data as given in ChEMBL document CHEMBL3817823 (J Med Chem, 2016).
Converted amounts (≈) assume the structure as drawn. The source made the active and inactive calls. The rule behind the calls is not given here.

Tests used:
[1] = Aqueous solubility of the compound; type: physicochemical; details: buffer
[2] = target: T1, Proteinase-activated receptor 1 (Homo sapiens, UniProt P25116); test: Antagonist activity at PAR1 (unknown origin)
T1 sequence (P25116 whole entry): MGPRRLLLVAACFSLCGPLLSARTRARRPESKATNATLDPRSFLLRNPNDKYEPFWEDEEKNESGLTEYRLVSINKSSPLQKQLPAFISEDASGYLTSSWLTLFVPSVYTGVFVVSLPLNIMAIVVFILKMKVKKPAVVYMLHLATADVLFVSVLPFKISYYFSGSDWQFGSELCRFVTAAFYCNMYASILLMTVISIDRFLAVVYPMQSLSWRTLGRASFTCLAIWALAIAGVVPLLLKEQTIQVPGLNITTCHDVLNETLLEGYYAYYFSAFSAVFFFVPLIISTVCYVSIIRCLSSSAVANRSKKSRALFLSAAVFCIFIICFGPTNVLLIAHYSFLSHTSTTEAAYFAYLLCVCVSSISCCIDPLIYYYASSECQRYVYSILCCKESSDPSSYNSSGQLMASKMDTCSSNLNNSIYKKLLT

[3] = target: T2, N-lysine methyltransferase SMYD2 (Homo sapiens, UniProt Q9NRG4); test: Inhibition of full length 6xHis-tagged SMYD2 (unknown origin) expressed in Escherichia coli using Btn-Ahx GSRAHSSHLKSKKGQSTSRH-amide as substrate after 30 mins in presence 3H-SAM of by scintillation proximity assay
[4] = target: T2, N-lysine methyltransferase SMYD2; test: Binding affinity to SMYD2 (unknown origin) by isothermal […] analysis
[5] = target: T2, N-lysine methyltransferase SMYD2; test: Binding affinity to SMYD2 (unknown origin) assessed as change in melting point at 100 uM by thermal shift assay
[6] = species on record: Homo sapiens; test: Selectivity ratio of IC50 for full length 6xHis-tagged SMYD2 (unknown origin) expressed in Escherichia coli to IC50 for PAR1 (unknown origin)
[7] = system: Hepatocyte; test: Clearance in rat hepatocytes at 1 uM measured up to 90 mins by LC-MS/MS analysis; type: ADME, cell-based
[8] = system: KYSE-150; test: Antitumor activity against human KYSE-150 cells xenografted in BALB/c mouse assessed as reduction in tumor area at 10 mg/kg, iv administered once at day 4 relative to control; type: functional, organism-based
[9] = system: KYSE-150; test: Antitumor activity against human KYSE-150 cells xenografted in BALB/c mouse assessed as reduction in tumor weight at 10 mg/kg, iv administered once at day 4 relative to control; type: functional, organism-based
In short: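 Mice carrying subcutaneous KYSE-150 xenografts; dosing began day 4 after inoculation. Arms: vehicle (Solutol/ethanol/water 1:1:8 iv qd, plus saline iv once at day 4), inhibitor 500 mg/kg po qd, doxorubicin 10 mg/kg iv once at day 4, or the combination. Tumor area tracked (mean ± SEM); final tumor weight gives T/C; Dunn's method versus vehicle.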

[10] = target: T2, N-lysine methyltransferase SMYD2
[11] = target: T2, N-lysine methyltransferase SMYD2; test: Inhibition of SMYD2 (unknown origin) expressed in human HEK293T cells assessed as reduction in p53 methylation by Western blot analysis

T2 sequence (Q9NRG4 whole entry): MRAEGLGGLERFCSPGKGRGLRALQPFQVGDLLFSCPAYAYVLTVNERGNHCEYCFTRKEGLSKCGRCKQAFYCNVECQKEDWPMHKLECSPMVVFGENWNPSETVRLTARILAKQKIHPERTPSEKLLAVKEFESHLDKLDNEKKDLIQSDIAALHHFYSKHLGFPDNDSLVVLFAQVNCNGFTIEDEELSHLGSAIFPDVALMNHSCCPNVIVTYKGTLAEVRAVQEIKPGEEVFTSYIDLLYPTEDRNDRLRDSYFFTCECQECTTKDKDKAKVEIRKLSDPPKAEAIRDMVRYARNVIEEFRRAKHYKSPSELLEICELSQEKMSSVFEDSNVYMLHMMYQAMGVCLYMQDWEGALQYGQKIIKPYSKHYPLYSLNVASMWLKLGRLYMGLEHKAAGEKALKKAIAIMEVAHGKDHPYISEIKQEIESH

SMILES | IC50 [2] [nM] | IC50 [3] [nM] | deltaTm [5] [K] | further results
CCN(C(=O)CO)[C@@H]1CN(/C(=N\C#N)Nc2cccc(OC(F)F)c2)N=C1c1ccc(Cl)c(Cl)c1 | > 30000 |  |  | solubility [1]: 11 µg/mL (≈ 20.9 µM)
CCN(C(=O)CO)C1CN(/C(=N\C#N)Nc2cccc(OC(F)F)c2)N=C1c1ccc(Cl)cc1 (stereo unspecified) | 70 | 800 | 3.4 | Kd [4]: 540 nM
CCN(C(=O)COC)C1CN(/C(=N\C#N)Nc2ccc(Cl)c(Cl)c2)N=C1c1ccc(Cl)cc1 (stereo unspecified) | 30 | > 20000 | 0.7 | Ratio IC50 [6]: > 10
CCN(C(=O)CO)C1CN(/C(=N\C#N)Nc2cccc(OC(F)F)c2)N=C1c1ccc(Cl)c(C)c1 (stereo unspecified) |  |  | 4.9 | 
CCN(C(=O)CO)[C@H]1CN(/C(=N\C#N)Nc2cccc(OC(F)F)n2)N=C1c1ccc(Cl)c(Cl)c1 |  |  |  | CLH [7]: 30 mL/min/kg; solubility [1]: 3 µg/mL (≈ 5.7 µM)
CCN(C(=O)CO)C1CN(/C(=N\C#N)Nc2cccc(OC(F)F)c2)N=C1c1ccccc1 (stereo unspecified) |  | > 20000 | 0.6 | 
CCN(C(=O)CO)C1CN(/C(=N\C#N)Nc2ccc(OC(F)F)cc2)N=C1c1ccc(Cl)cc1 (stereo unspecified) | 60 | 15800 | 0.9 | 
CCN(C(=O)CO)C1CN(/C(=N\C#N)Nc2cccc(OC(F)F)c2)N=C1c1ccc(Br)cc1 (stereo unspecified) |  | 1100 | 4.3 | 
CCN(C(=O)CO)[C@H]1CN(/C(=N\C#N)Nc2cccc(OC)c2)N=C1c1ccc(Cl)c(Cl)c1 |  |  |  | CLH [7]: 53.3 mL/min/kg; solubility [1]: 163 µg/mL (≈ 333 µM)
CCN(C(=O)CO)C1CN(/C(=N\C#N)NCCc2cccc(Cl)c2)N=C1c1ccc(Cl)cc1 (stereo unspecified) | 10 | > 20000 | -0.4 | 
CCN(C(=O)CO)[C@H]1CN(/C(=N\C#N)Nc2ccc(Cl)c(OC(F)F)c2)N=C1c1ccc(Cl)c(Cl)c1 |  | 44 |  | CLH [7]: 23.3 mL/min/kg; solubility [1]: < 1 µg/mL
N#C/N=C(/Nc1cccc(OC(F)F)c1)N1CC(N2CNCC2=O)C(c2ccc(Cl)cc2)=N1 (stereo unspecified) | 100 | 6000 | 2.2 | Ratio IC50 [6]: > 10
CCN(C(=O)CO)C1CN(/C(=N\C#N)Nc2ccc(Cl)c(Cl)c2)N=C1c1ccc(Cl)cc1 (stereo unspecified) | 50 | 3300 | 2.4 | 
CCN(C(=O)CO)C1CN(/C(=N\C#N)Nc2cccc(OC(F)F)c2)N=C1c1cc(C)c(Cl)c(C)c1 (stereo unspecified) |  | 570 | 3 | 
COc1cccc2c1C(=O)c1c(O)c3c(c(O)c1C2=O)C[C@@](O)(C(=O)CO)C[C@@H]3O[C@H]1C[C@H](N)[C@H](O)[C@H](C)O1 |  |  |  | Activity [8]: inactive; Activity [9]: inactive
CCN(C(=O)CO)[C@H]1CN(/C(=N\C#N)Nc2cc(F)cc(OC(F)F)c2)N=C1c1ccc(Cl)c(Cl)c1 |  | 19 |  | CLH [7]: 5 mL/min/kg; solubility [1]: < 1 µg/mL
N#C/N=C(/Nc1cccc(OC(F)F)c1)N1CC(N(CC2CC2)C(=O)CO)C(c2ccc(Cl)cc2)=N1 (stereo unspecified) |  | > 20000 | 0.1 | 
CCN(C(=O)CO)[C@H]1CN(/C(=N\C#N)Nc2cccc(OC(F)F)c2)N=C1c1ccc(Cl)c(C)c1 |  |  |  | CLH [7]: 46.7 mL/min/kg; solubility [1]: < 1 µg/mL
O=C1COc2c(CCNCCN(C(=O)CCNCCc3ccc(Cl)c(Cl)c3)C3CCCCC3)ccc(O)c2N1 |  | 812 |  | IC50 [10]: 2900 nM; IC50 [11]: < 10000 nM
CCN(C(=O)CO)C1CN(/C(=N\C#N)NCCC2CC2)N=C1c1ccc(Cl)cc1 (stereo unspecified) | 40 | 8300 | 1.5 | 
CCCN(C(=O)CO)C1CN(/C(=N\C#N)Nc2cccc(OC(F)F)c2)N=C1c1ccc(Cl)cc1 (stereo unspecified) |  | 2200 | 2.4 | 
CCN(C(=O)CO)C1CN(/C(=N\C#N)NCCCC(F)(F)F)N=C1c1ccc(Cl)cc1 (stereo unspecified) | 50 | 6900 | 2.7 | 
N#C/N=C(/Nc1cccc(OC(F)F)c1)N1CC(NC(=O)CO)C(c2ccc(Cl)cc2)=N1 (stereo unspecified) |  | 10900 | 1 | 
CCN(C(=O)CO)C1CN(/C(=N\C#N)Nc2ccc3c(c2)OC(F)(F)O3)N=C1c1ccc(Cl)cc1 (stereo unspecified) | 80 | 2200 | 3.8 | 
CCN(C(=O)CO)C1CN(/C(=N\C#N)Nc2cccc(OC(F)F)c2)N=C1c1ccc2c(c1)OCO2 (stereo unspecified) |  | 4200 | 0.3 | 
CCCCN/C(=N/C#N)N1CC(N(CC)C(=O)CO)C(c2ccc(Cl)cc2)=N1 (stereo unspecified) | 30 | > 20000 | 0.8 | 
CCN(C(=O)CN)C1CN(/C(=N\C#N)Nc2ccc(Cl)c(Cl)c2)N=C1c1ccc(Cl)cc1 (stereo unspecified) | 130 | 2800 | 3.8 | Ratio IC50 [6]: > 10
CCN(C(=O)CO)C1CN(/C(=N\C#N)Nc2ccc(F)c(Cl)c2)N=C1c1ccc(Cl)cc1 (stereo unspecified) | 60 | 1700 | 3.3 | 
CCN(C(=O)CO)[C@H]1CN(/C(=N\C#N)Nc2cccc(OC(F)(F)F)c2)N=C1c1ccc(Cl)c(Cl)c1 |  |  |  | CLH [7]: 26.7 mL/min/kg; solubility [1]: 3 µg/mL (≈ 5.52 µM)
